Each block holds one molecule with its values, some of them ahead of it.
Assays:
[1] = (§1) Concentration required for inhibition of free fatty acid liberation in Canine myocardial lipase assay; assay type: tissue-based, Canis lupus familiaris, Myocardium
Rattus norvegicus [2] = species: Rattus norvegicus; test: Percent inhibition of adipocyte lipolysis in rat adipocyte assay was determined at 200 uM concentration.; assay type: functional
How it was run: (§2)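 Rat adipocytes were prepared by collagenase digestion of abdominal fat pads from male rats (200–250 g) in gassed Krebs-bicarbonate buffer. Lipolysis was driven by 3 µM epinephrine plus 10 µM methylisobutylxanthine. Compound was added from a 20 mM DMSO or water stock to a final 200 µM (1% DMSO), then incubated 1 h at 37 °C under 95:5 O2/CO2. Released glycerol was quantified with glycerol dehydrogenase.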

Canis lupus familiaris [3] = species: Canis lupus familiaris; test: Percent inhibition of free fatty acid liberation at 100 uM was determined in Canine myocardial lipase assay
How it was run: (§3)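 Lipases were extracted from washed canine heart membranes with buffer, heparin and a little Triton X-100. The reaction ran in an oil-water emulsion of triolein with [3H]triolein tracer, 50 mM Tris pH 6.8 and 0.5% BSA. Compound was at 100 µM (3.0% DMSO final), tested in duplicate. Released [3H]oleic acid was extracted into hexane, separated from triolein and scintillation counted.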

Rattus norvegicus [4] = species: Rattus norvegicus; test: Percent inhibition of adipocyte lipolysis in rat adipocyte assay was determined at 30 uM concentration.; assay type: functional
How it was run: (§4)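 Abdominal fat pads from male rats (200–250 g) were collagenase-digested for 1 h at 37 °C in Krebs-bicarbonate buffer gassed with 95:5 O2/CO2, then washed twice. Cells were stimulated with epinephrine (3 µM) plus methylisobutylxanthine (10 µM). Compound was added from DMSO or water stock and incubated 1 h at 37 °C. The run was stopped on ice, and glycerol in the aqueous phase was measured by glycerol dehydrogenase (NAD→NADH).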

Canis lupus familiaris [5] = species: Canis lupus familiaris; test: Percentage inhibition of free fatty acid liberation at 100 uM determined in canine myocardial lipase assay; assay type: functional; how it was run: as §3
Rattus norvegicus [6] = species: Rattus norvegicus; test: Concentration required for inhibition of adipocyte lipolysis in rat adipocyte assay was determined at 3 uM concentration.; assay type: functional
How it was run: (§5)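 Abdominal fat pads from male rats (200–250 g) in Krebs-bicarbonate buffer gassed 95:5 O2/CO2, collagenase-digested 1 h at 37 °C, washed twice. Lipolysis stimulated with epinephrine (3 µM) plus methylisobutylxanthine (10 µM); compounds added from 20 mM DMSO or water stock (final DMSO 1%). Incubated 1 h at 37 °C under O2/CO2, stopped on ice. Medium glycerol measured by glycerol dehydrogenase (NAD to NADH).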

Rattus norvegicus [7] = species: Rattus norvegicus; test: Concentration required for inhibition of adipocyte lipolysis in rat adipocyte assay was determined at 200 uM concentration.; assay type: functional; how it was run: as §2
Rattus norvegicus [8] = species: Rattus norvegicus; test: Percent inhibition of adipocyte lipolysis in rat adipocyte assay was determined at 3 uM concentration.; assay type: functional; how it was run: as §5
Rattus norvegicus [9] = species: Rattus norvegicus; test: Concentration required for inhibition of adipocyte lipolysis in rat adipocyte assay was determined; assay type: functional; how it was run: as §4
Rattus norvegicus [10] = species: Rattus norvegicus; test: Percent inhibition of adipocyte lipolysis in rat adipocyte assay was determined at 100 uM concentration.; assay type: functional; how it was run: as §5
[11] = as §1; assay type: functional, tissue-based, Canis lupus familiaris, Myocardium
Rattus norvegicus [12] = species: Rattus norvegicus; test: Percent inhibition of adipocyte lipolysis in rat adiposite assay was determined at 3 uM concentration.; assay type: functional; how it was run: as §5
Rattus norvegicus [13] = species: Rattus norvegicus; test: Percent inhibition of adipocyte lipolysis in rat adipocyte assay was determined at 3 uM; assay type: functional; how it was run: as §5
Rattus norvegicus [14] = species: Rattus norvegicus; test: Inhibitory concentration (IC50) of adipocyte lipolysis in rat adipocyte assay was determined
Rattus norvegicus [15] = species: Rattus norvegicus; test: Percent inhibition of adipocyte lipolysis in rat adipocyte assay was determined at 100 uM; assay type: functional; how it was run: as §4

Structure (SMILES): COc1ccccc1NC(=O)Nc1cccc2cccnc12
IC50 [1]: 73 µM
inhibition at 200 µM (Rattus norvegicus [2]): 4%

Structure (SMILES): COc1ccc(OC(=O)Nc2cccc3cccnc23)cc1
inhibition (Canis lupus familiaris [3]): 75%
inhibition at 30 µM (Rattus norvegicus [4]): 3%

Structure (SMILES): Cc1ccccc1NC(=O)Oc1cccc2cccnc12
inhibition (Canis lupus familiaris [5]): 7%
inhibition at 3 µM (Rattus norvegicus [6]): 40%

Structure (SMILES): O=C(Nc1ccccc1)Oc1cccc2cccnc12
inhibition (Canis lupus familiaris [5]): 69%
inhibition at 3 µM (Rattus norvegicus [8]): 28%

Structure (SMILES): O=C(Nc1ccccc1Cl)Oc1cccc2cccnc12
inhibition (Canis lupus familiaris [5]): 1%

Structure (SMILES): Cc1ccc2cccc(OC(=O)Nc3ccccc3)c2n1
inhibition (Canis lupus familiaris [5]): 68%
inhibition at 3 µM (Rattus norvegicus [8]): 29%

Structure (SMILES): COc1ccc(CNC(=O)Oc2cccc3cccnc23)cc1
inhibition (Canis lupus familiaris [5]): 72%
IC50 (Rattus norvegicus [9]): 5.8 µM

Structure (SMILES): C[C@@H](NC(=O)Oc1cccc2cccnc12)c1ccccc1
inhibition (Canis lupus familiaris [5]): 76%
IC50 (Rattus norvegicus [9]): 35 µM

Structure (SMILES): COc1ccc(NC(=O)Oc2ccc(S(=O)(=O)O)c3cccnc23)cc1
inhibition (Canis lupus familiaris [5]): 83%
inhibition at 200 µM (Rattus norvegicus [2]): 14%

Structure (SMILES): COc1ccc(CCNC(=O)Oc2cccc3cccnc23)cc1
inhibition (Canis lupus familiaris [5]): 70%
inhibition at 100 µM (Rattus norvegicus [10]): 98%

Structure (SMILES): O=C(Nc1ccc(Br)cc1)Oc1cccc2cccnc12
IC50 [11]: 80 µM
inhibition at 3 µM (Rattus norvegicus [8]): 5%

Structure (SMILES): COc1ccc(CC(=O)Oc2cccc3cccnc23)cc1
inhibition (Canis lupus familiaris [5]): 0%
inhibition at 100 µM (Rattus norvegicus [10]): 74%

Structure (SMILES): COc1ccccc1NC(=O)Oc1cccc2cccnc12
IC50 [1]: 40 µM
IC50 (Rattus norvegicus [9]): 7 µM

Structure (SMILES): O=C(O)c1cccnc1 [NIACIN]
IC50 [1]: 13 µM

Structure (SMILES): Cc1cccc(NC(=O)Oc2cccc3cccnc23)c1
inhibition (Canis lupus familiaris [5]): 64%
Inhibition (Rattus norvegicus [12]): 84%

Structure (SMILES): O=C(Nc1ccccc1)Oc1c(Cl)cc(Cl)c2cccnc12
IC50 [11]: 56 µM
inhibition at 200 µM (Rattus norvegicus [2]): 28%

Structure (SMILES): CCOC(=O)c1ccc(NC(=O)Oc2cccc3cccnc23)cc1
IC50 [1]: 200 µM
inhibition at 200 µM (Rattus norvegicus [2]): 44%

Structure (SMILES): O=C(NCCCCCCNC(=O)ON=C1CCCCC1)ON=C1CCCCC1
IC50 [11]: 4 µM
IC50 (Rattus norvegicus [9]): 1 µM

Structure (SMILES): CC(NC(=O)Oc1cccc2cccnc12)c1ccccc1 (centres undefined)
inhibition (Canis lupus familiaris [3]): 74%
IC50 (Rattus norvegicus [9]): 35 µM

Structure (SMILES): Cc1cnc(C(=O)O)c[n+]1[O-] [ACIPIMOX]
IC50 [11]: 39 µM

Structure (SMILES): O=C(Nc1cccc(Cl)c1)Oc1cccc2cccnc12
inhibition (Canis lupus familiaris [5]): 41%
inhibition at 3 µM (Rattus norvegicus [13]): 5%

Structure (SMILES): O=C(Nc1ccccc1)Oc1ccc(Cl)c2cccnc12
inhibition (Canis lupus familiaris [5]): 69%
inhibition at 3 µM (Rattus norvegicus [8]): 4%

Structure (SMILES): COc1ccc(NC(=O)Oc2cccc3ocnc23)cc1
IC50 [11]: 7 µM
IC50 (Rattus norvegicus [9]): 2.4 µM

Structure (SMILES): COc1ccc(NC(=O)Oc2cccc3cccnc23)cc1
IC50 [11]: 17 µM
IC50 (Rattus norvegicus [14]): 0.1 µM

Structure (SMILES): Cc1ccc(NC(=O)Oc2cccc3cccnc23)cc1
inhibition (Canis lupus familiaris [5]): 63%
Inhibition (Rattus norvegicus [12]): 76%

Structure (SMILES): COc1ccccc1NC(=O)Oc1ccc2cccnc2c1
IC50 [1]: 48 µM
IC50 (Rattus norvegicus [9]): 80 µM

Structure (SMILES): COc1cccc(NC(=O)Oc2cccc3cccnc23)c1
IC50 [11]: 18 µM
IC50 (Rattus norvegicus [9]): 7 µM

Structure (SMILES): COc1ccccc1NC(=O)Oc1ccc2ncccc2c1
IC50 [1]: 42 µM
IC50 (Rattus norvegicus [9]): 30 µM

Structure (SMILES): O=C(Nc1ccc(Cl)cc1)Oc1cccc2cccnc12
inhibition (Canis lupus familiaris [5]): 58%
inhibition at 3 µM (Rattus norvegicus [8]): 52%

Structure (SMILES): COc1ccc(NC(=O)Oc2cccc3ccc(C)nc23)cc1
inhibition (Canis lupus familiaris [5]): 68%
IC50 (Rattus norvegicus [9]): 0.2 µM

Structure (SMILES): O=C(Nc1cccc(C(F)(F)F)c1)Oc1cccc2cccnc12
inhibition (Canis lupus familiaris [5]): 56%
inhibition at 3 µM (Rattus norvegicus [6]): 7%

Structure (SMILES): COc1ccccc1NC(=O)Oc1cccc2ncccc12
IC50 [11]: 48 µM
inhibition at 200 µM (Rattus norvegicus [2]): 31%

Structure (SMILES): Cc1ccc2cccc(OC(=O)Nc3ccc(Br)cc3)c2n1
inhibition (Canis lupus familiaris [5]): 68%
inhibition at 3 µM (Rattus norvegicus [8]): 5%

The next lines start with results.

inhibition (Canis lupus familiaris [3]): 64%
Structure (SMILES): COc1ccc(NC(=O)Oc2ccc3ncccc3c2)cc1
inhibition at 30 µM (Rattus norvegicus [4]): 8%

inhibition (Canis lupus familiaris [5]): 45%
Structure (SMILES): Cc1ccccc1NC(=O)Oc1ccc2cccnc2c1
inhibition at 200 µM (Rattus norvegicus [7]): 20%

inhibition (Canis lupus familiaris [5]): 97%
Structure (SMILES): COc1ccc(CCNC(=O)Oc2ccc3cccnc3c2)cc1
inhibition at 100 µM (Rattus norvegicus [10]): 84%

inhibition (Canis lupus familiaris [5]): 13%
Structure (SMILES): COc1ccc(C(=O)Oc2cccc3cccnc23)cc1
inhibition at 200 µM (Rattus norvegicus [2]): 49%

IC50 [1]: 20 µM
IC50 (Rattus norvegicus [9]): 30 µM
Structure (SMILES): COc1ccccc1OC(=O)Nc1cccc2cccnc12

inhibition (Canis lupus familiaris [3]): 63%
Structure (SMILES): COc1ccc(NC(=O)Oc2cccc3ncccc23)cc1
inhibition at 30 µM (Rattus norvegicus [4]): 1%

inhibition (Canis lupus familiaris [5]): 60%
Structure (SMILES): COc1ccc(NC(=O)Oc2ccc3cccnc3c2)cc1
inhibition at 30 µM (Rattus norvegicus [4]): 0%

inhibition (Canis lupus familiaris [5]): 65%
IC50 (Rattus norvegicus [6]): 0.2 µM
Structure (SMILES): COc1ccc(NC(=O)Oc2cccc3cccnc23)c(OC)c1

inhibition (Canis lupus familiaris [5]): 12%
Structure (SMILES): O=C(Nc1ccccc1C(F)(F)F)Oc1ccc2cccnc2c1

inhibition (Canis lupus familiaris [3]): 46%
Structure (SMILES): CCOC(=O)c1ccc(NC(=O)Oc2ccc3cccnc3c2)cc1
inhibition at 200 µM (Rattus norvegicus [2]): 18%

inhibition (Canis lupus familiaris [3]): 52%
Structure (SMILES): COc1cccc(NC(=O)Oc2ccc3cccnc3c2)c1
inhibition at 200 µM (Rattus norvegicus [2]): 25%

inhibition (Canis lupus familiaris [5]): 6%
Structure (SMILES): O=C(Nc1ccccc1Cl)Oc1ccc2cccnc2c1

inhibition (Canis lupus familiaris [3]): 7%
Structure (SMILES): COc1ccc(NC(=O)COc2cccc3cccnc23)cc1
inhibition at 100 µM (Rattus norvegicus [15]): 26%

IC50 [11]: 48 µM
IC50 (Rattus norvegicus [9]): 10 µM
Structure (SMILES): COc1ccc(OC)c(NC(=O)Oc2cccc3cccnc23)c1
